OPRM1-OPRD1 ag: OPRM1-OPRD1 heterodimerization agonism. cells, luminescence. activation, % at 9.3 µM. P35372+P41143. 340,000 tested, 0.3% active; in the data active means activation above about 18%;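 further: 0% = vehicle-treated cells and 100% = reference agonist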
HTR5A ag: HTR5A agonism, opioid heterodimer counter-screen | P47898 | HTR5A agonist assay, luminescence, cell-based | activation, % at 9.3 µM | 340,000 tested, 0.61% active | AID 504692; in the data active means activation mostly above about 9.5%, no sharp cut-off; inactive means mostly below about 7.6%;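 further: 0% = cells with vehicle only and 100% = reference agonist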
Target sequence (P47898 whole entry, looked up): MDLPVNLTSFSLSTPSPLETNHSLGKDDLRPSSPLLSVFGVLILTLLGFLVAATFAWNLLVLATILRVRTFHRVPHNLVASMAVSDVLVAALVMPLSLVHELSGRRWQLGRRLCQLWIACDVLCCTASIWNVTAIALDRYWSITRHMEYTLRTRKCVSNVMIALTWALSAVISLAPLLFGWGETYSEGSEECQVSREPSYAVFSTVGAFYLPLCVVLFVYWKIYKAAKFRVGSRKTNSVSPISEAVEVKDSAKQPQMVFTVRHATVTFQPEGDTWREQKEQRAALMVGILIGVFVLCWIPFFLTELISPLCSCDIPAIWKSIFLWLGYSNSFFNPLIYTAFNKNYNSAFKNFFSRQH
OPRM1-OPRD1 inv: mu-delta opioid heterodimer inverse agonism. P35372+P41143. cell-based MOR-DOR heterodimer luminescence. inhibition, % at 9.3 µM. 340,000 tested, 0.21% active; in the data active means inhibition above about 22%, passing the limit was not always enough;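 further: 0% = cells with DMSO and 100% = wells without cells with DMSO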
MC4R ag barr: agonists of human melanocortin 4 receptor (MC4R) beta-arrestin. P32245. U2OS MC4R beta-arrestin complementation, luminescence; percent of melanotan II response, DMSO zero. activation, % at 8.9 µM. 360,000 tested, 0.98% active;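 active means activation above a per-plate cutoff, the mean activation of sample wells on that plate plus 3 SD, cut at about 8% in these data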
Target sequence (P32245 whole entry, looked up): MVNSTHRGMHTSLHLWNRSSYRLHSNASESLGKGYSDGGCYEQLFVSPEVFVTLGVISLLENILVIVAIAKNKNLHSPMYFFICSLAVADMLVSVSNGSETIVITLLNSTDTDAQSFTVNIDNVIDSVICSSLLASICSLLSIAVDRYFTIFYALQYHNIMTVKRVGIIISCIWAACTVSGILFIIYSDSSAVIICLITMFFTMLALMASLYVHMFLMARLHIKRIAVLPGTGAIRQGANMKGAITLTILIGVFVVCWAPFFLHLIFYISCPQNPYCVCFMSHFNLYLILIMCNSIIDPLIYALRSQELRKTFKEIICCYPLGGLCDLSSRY
HTR5A inv ag: counter-screen for OPRM1-OPRD1 inverse agonists: human HTR5A inverse agonism. AID 504634. HTR5A cell line, luminescence. inhibition, % at 9.3 µM. P47898. 340,000 tested, 0.083% active; in the data active means inhibition mostly above about 23%, no sharp cut-off; inactive means mostly below about 18%;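 further: 0% = cells with DMSO and 100% = no-cell wells with DMSO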
MC4R antagonist: blocks human MC4R cAMP signaling; P32245; MC4R-expressing cells, MTII-stimulated cAMP, LANCE TR-FRET; inhibition, % at 6.5 µM; 360,000 tested, 0.48% active; AID 540295;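 active means inhibition above its plate's cutoff, the mean of tested wells on that plate plus 3 SD, cut at about 29% in these data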;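 further: 0% = Melanotan II alone and 100% = Melanotan II plus saturating MCL0020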
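System: U2OS-MC4R stable cell line; Technique: Eu-cAMP/anti-cAMP TR-FRET, emission 671 nm; Repeats: single well per compound; Also added: Melanotan II; Dosing: one concentration, 6.5 µM nominal; Schedule: 30-min compound, 1-h challenge, 1-h detection, room temperature.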
cAMP nonselect: nonselective cAMP signaling inhibitor, MC4R antagonist counter-screen | parental U2OS, forskolin cAMP, LANCE TR-FRET | 1,600 tested, 26% active | AID 602193 | inhibition, % at 6.5 µM | shares compounds with MC4R antagonist;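 active means mean inhibition over triplicates above the low-control well mean plus 3 SD, set per campaign, cut at about 13% in these data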;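 further: signal is single emission at 671 nm which falls as cellular cAMP rises; 0% = forskolin-stimulated wells and 100% = buffer without forskolin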
MC4R antag conf: human MC4R cAMP antagonism confirmation | shares compounds with MC4R antagonist | 1,600 tested, 27% active | MC4R-expressing cells, MTII-stimulated cAMP, TR-FRET | inhibition, % at 6.5 µM; in the data active means inhibition above about 29%;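 further: 0% = agonist stimulated wells alone and 100% = agonist stimulated wells plus saturating reference antagonist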
Numbers without * were called inactive; / = not tested or not shown. Only some compounds are listed: those with a hit (about 2.4% of all), similar ones and a draw of the others.

SMILES | OPRM1-OPRD1 ag | HTR5A ag | OPRM1-OPRD1 inv | MC4R ag barr | HTR5A inv ag | MC4R antagonist | cAMP nonselect | MC4R antag conf
OCCN1CCN(c2cc(C(F)(F)F)nc3c(F)cccc23)CC1 | -2.4 | -6.3 | 11.7 | -2.5 | -1.8 | 29.6* | -2.3 | 5.0
C#CC(=O)N(c1ccc(OC)cc1OC)C(C(=O)NC1CCCC1)c1cccs1 (stereo unspecified) | 52.1* | 43.3* | -274.2 | 9.0* | -121.4 | 42.8* | -38.0 | 41.7*
CCC(=O)Nc1cccc(C(=O)c2ccc(C)c(C)c2)c1 | -1.4 | 0.9 | 7.2 | 0.6 | -13.1 | 4.2 | / | /
COC(=O)c1ccc2c(=O)[nH]c(CSc3nc(C)cs3)nc2c1 | -3.1 | 2.7 | 15.1 | 0.5 | -0.5 | 15.1 | / | /
O=C(COC(=O)C(Cc1ccccc1)NC(=O)c1cccs1)NCc1ccccc1 (stereo unspecified) | 1.9 | 7.0 | -7.6 | 2.1 | -17.6 | 30.5* | 8.4 | 20.9
Cc1ccccc1-n1c(SCC(=O)Nc2c(C)cccc2C)nc(O)cc1=O | 0.4 | 0.6 | -2.5 | 1.8 | -1.7 | 33.5* | 4.1 | -7.9
CN1CC(=O)NC1=NC(=O)c1ccc(Cl)c(S(=O)(=O)N2CCCCCC2)c1 | -1.2 | 4.0 | 6.9 | 0.2 | 10.5 | -9.3 | / | /
COc1ccc(OC)c(NC(=O)CCN2C(=O)c3cccc([N+](=O)[O-])c3C2=O)c1 | -0.4 | 0.6 | 2.0 | -1.4 | -1.7 | 41.5* | 13.0 | 27.4
COC(=O)c1sc2ncn(CC(=O)N(C)C3CCCCC3)c(=O)c2c1C | -0.7 | 1.2 | 4.8 | -2.4 | 8.7 | 0.2 | / | /
COc1cc(-c2cc(NC=O)c3ncc(-c4cccc(C(=O)N(C)C)c4)n3c2)cc(OC)c1OC | / | / | / | 3.9 | / | -23.3 | / | /
O=c1[nH]c(=S)[nH]cc1Oc1ccc(Cl)cc1Cl | -1.6 | -4.8 | 8.4 | 1.3 | 17.5 | 35.5* | 2.7 | 2.1
O=C(CCC(=O)c1ccc(F)cc1)OCc1nnc(-c2ccc([N+](=O)[O-])cc2)o1 | -1.9 | 0.8 | 7.7 | -2.8 | -1.9 | -4.7 | / | /
O=S(=O)([O-])CCC[N+]1(CC#Cc2ccccc2)CCCCC1 | 1.9 | 1.0 | -9.8 | -0.1 | -2.4 | 35.5* | -0.6 | 4.3
O=[N+]([O-])c1ccc(COc2ccccc2CN2CCCCC2)cc1 | -1.8 | 2.0 | 8.4 | 0.0 | -7.4 | 0.3 | / | /
Cc1ccc(S(=O)(=O)N2C[C@]3(O)C[C@@H]4C(=O)N(c5ccccc5)C(=O)[C@@H]4C[C@]3(OC(=O)Nc3cccs3)C2)cc1 | / | / | / | 1.6 | / | 13.1 | / | /
Cc1cc(C)c(C)c(OC(=O)c2sc(Cl)nc2C)c1 | 8.1 | 3.1 | -54.9 | 0.8 | 14.8 | 25.1 | / | /
CC12CCC(=O)C=C1CCC1C2C(=O)CC2(C)C1CCC2(O)C(=O)CO (stereo unspecified) | 0.9 | -1.2 | -4.6 | 1.9 | 2.7 | 7.3 | / | /
COc1ccc(NS(=O)(=O)c2cc(NC(=O)c3cnccn3)ccc2OC)cc1Br | -2.8 | 1.4 | 13.5 | -1.8 | -3.8 | 2.9 | / | /
Cc1ccccc1CC(=O)N1CCOCC1 | -1.8 | 4.4 | 8.4 | 0.7 | -16.1 | 10.2 | / | /
O=C(CCN1C(=O)c2ccccc2C1=O)OCN1C(=O)c2ccccc2C1=O | -3.1 | 2.0 | 13.0 | -0.7 | -25.5 | -1.5 | / | /
COC(=O)C(Cc1ccc(O)cc1)NC(=O)c1ccccc1 (stereo unspecified) | 0.4 | 2.2 | -2.2 | 0.1 | 19.3 | 48.9* | 16.3* | 40.7*
CCN(C[C@H]1N[C@@](Cc2ccccc2)(C(=O)OC)[C@H]2C(=O)N(C)C(=O)[C@@H]12)S(=O)(=O)c1ccc(C(F)(F)F)cc1 | 3.4 | 0.4 | -15.9 | 0.9 | -1.5 | 17.9 | / | /
CCCCN1C[C@H](COC(=O)CCC)Oc2cccc(F)c2S1(=O)=O | -3.5 | 0.8 | 16.2 | 0.0 | -2.9 | -5.6 | / | /
c1ccc(Oc2cc(-c3ccccc3)ncn2)cc1 | 3.0 | 0.8 | -12.6 | 1.8 | -5.1 | 7.4 | / | /
O=C1CCC(=O)N1CC1CC2CCC1C2 (stereo unspecified) | 0.9 | -1.0 | -4.5 | 0.5 | 3.7 | 36.8* | 1.3 | -2.1
SMILES | OPRM1-OPRD1 ag | HTR5A ag | OPRM1-OPRD1 inv | MC4R ag barr | HTR5A inv ag | MC4R antagonist | cAMP nonselect | MC4R antag conf
CN(C)CCNc1cnn(-c2ccccc2)c(=O)c1Cl | -3.6 | -0.6 | 18.6 | 3.5 | 24.2 | 29.0* | -1.7 | -17.4
O=C(Cn1cnc2c(nnn2Cc2ccc(F)cc2)c1=O)NCc1ccco1 | -0.6 | 5.0 | 3.8 | -0.9 | 8.4 | 13.9 | / | /
COc1ccc(/C=C(\C#N)C(=O)Nc2cccc3ncccc23)cc1OC | 1.4 | -3.0 | -7.2 | -0.7 | 1.7 | 30.7* | -2.5 | 3.2
COc1ccc(-n2nnnc2S(=O)(=O)CC(=O)N2CCCCC2)cc1 | -4.3 | -3.8 | 24.1 | -1.2 | 9.7 | 38.5* | 5.7 | 50.8*
CC(c1ccccc1)n1c(CO)nc2ccccc21 (stereo unspecified) | -4.4 | 4.2 | 20.2 | 1.3 | -15.6 | -2.8 | / | /
COc1ccccc1-c1c(C)oc2cc(OCC(=O)OCc3ccccc3)ccc2c1=O | -1.1 | -0.3 | 5.8 | 0.2 | -19.9 | 36.6* | 14.4* | 37.8*
O=C(NCCCO)C(=O)NCc1ccccn1 | 0.8 | 0.0 | -4.3 | 0.9 | 11.8 | 30.0* | 2.1 | 8.4
Cc1nn(-c2ccccc2)c(Cl)c1CN(C(=O)CCl)c1ccc(Cl)cc1 | 67.5* | 49.5* | -361.4 | 11.4* | -50.5 | 39.7* | -37.0 | 47.0*
COc1ccc(N(C(=O)c2snc(C(N)=O)c2N)C(C(=O)NC2CCCC2)c2cccs2)cc1OC (stereo unspecified) | 2.2 | -0.9 | -16.6 | -0.4 | 2.3 | -1.1 | / | /
CCOc1ccc(C(=O)Nc2ccc(N3CCN(C)CC3)cc2)cc1Br | -2.1 | 0.0 | 8.8 | -1.3 | -0.1 | -9.3 | / | /
Cc1cccc(OCC(=O)Nc2ccc3c(c2)nc(CN2CCCCC2)n3C)c1 | 1.3 | 1.1 | -6.8 | 0.8 | -19.5 | 32.1* | -1.2 | -16.0
Cc1ccc(S(=O)(=O)N(C)CC(=O)OCC(=O)NC(=O)NC(C)C)cc1 | 0.4 | -0.2 | -2.4 | -3.1 | 0.6 | 29.2* | 9.9 | 23.0
CC1(C)C(=O)NCCN1C(=O)CCC(=O)O | -1.5 | 9.3 | 8.2 | 0.4 | -13.7 | 8.9 | / | /
